≈ marks a conversion by molar mass, not a printed value.
Key:
[1] = target: T1, Peroxisome proliferator-activated receptor alpha (Homo sapiens, UniProt Q07869); assay: Transactivation of human GAL4-fused PPARalpha LBD expressed in African green monkey COS7 cells co-expressing 5Gal4 pGL3 TK Luc after overnight incubation by luciferase reporter gene assay; format: cell-based
T1 sequence (Q07869 whole entry): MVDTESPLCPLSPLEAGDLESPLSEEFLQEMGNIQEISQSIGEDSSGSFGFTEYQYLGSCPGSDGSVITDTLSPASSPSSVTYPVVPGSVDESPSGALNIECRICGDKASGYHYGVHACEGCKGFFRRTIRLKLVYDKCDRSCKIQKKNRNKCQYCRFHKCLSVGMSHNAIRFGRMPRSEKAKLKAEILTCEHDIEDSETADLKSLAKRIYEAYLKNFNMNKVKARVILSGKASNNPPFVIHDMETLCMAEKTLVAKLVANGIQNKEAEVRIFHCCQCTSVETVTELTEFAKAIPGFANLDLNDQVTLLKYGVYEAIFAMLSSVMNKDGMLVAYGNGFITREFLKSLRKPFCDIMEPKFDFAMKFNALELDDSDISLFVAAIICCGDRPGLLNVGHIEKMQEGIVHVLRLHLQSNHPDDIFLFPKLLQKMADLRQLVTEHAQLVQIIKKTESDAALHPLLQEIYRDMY
How it was run: (§1)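 Cell-based Gal-4 transactivation assay in COS-7 cells transfected with PPARα, PPARδ or PPARγ ligand-binding domain. EC50 and Emax were derived, with Emax as maximum activation in percent of control. EC50s are means of at least two independent experiments performed in triplicate.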

[2] = target: T2, Peroxisome proliferator-activated receptor delta (Homo sapiens, UniProt Q03181); assay: Transactivation of human GAL4-fused PPARdelta LBD expressed in African green monkey COS7 cells co-expressing 5Gal4 pGL3 TK Luc after overnight incubation by luciferase reporter gene assay; format: cell-based; how it was run: as §1
T2 sequence (Q03181 whole entry): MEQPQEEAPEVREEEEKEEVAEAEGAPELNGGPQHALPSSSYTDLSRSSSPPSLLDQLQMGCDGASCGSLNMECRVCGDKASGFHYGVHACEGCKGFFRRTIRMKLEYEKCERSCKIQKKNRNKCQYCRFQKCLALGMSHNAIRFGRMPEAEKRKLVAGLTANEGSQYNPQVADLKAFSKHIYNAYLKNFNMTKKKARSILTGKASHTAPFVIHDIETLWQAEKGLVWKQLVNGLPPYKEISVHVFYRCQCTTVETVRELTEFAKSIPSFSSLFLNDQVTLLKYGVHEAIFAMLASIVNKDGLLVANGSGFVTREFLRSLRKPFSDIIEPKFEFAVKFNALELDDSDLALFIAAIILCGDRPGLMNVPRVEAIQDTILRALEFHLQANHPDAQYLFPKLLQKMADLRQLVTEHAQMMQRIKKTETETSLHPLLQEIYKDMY

[3] = target: T3, Peroxisome proliferator-activated receptor gamma (Homo sapiens, UniProt P37231); assay: Transactivation of human GAL4-fused PPARgamma LBD expressed in African green monkey COS7 cells co-expressing 5Gal4 pGL3 TK Luc after overnight incubation by luciferase reporter gene assay; format: cell-based; how it was run: as §1
T3 sequence (P37231 whole entry): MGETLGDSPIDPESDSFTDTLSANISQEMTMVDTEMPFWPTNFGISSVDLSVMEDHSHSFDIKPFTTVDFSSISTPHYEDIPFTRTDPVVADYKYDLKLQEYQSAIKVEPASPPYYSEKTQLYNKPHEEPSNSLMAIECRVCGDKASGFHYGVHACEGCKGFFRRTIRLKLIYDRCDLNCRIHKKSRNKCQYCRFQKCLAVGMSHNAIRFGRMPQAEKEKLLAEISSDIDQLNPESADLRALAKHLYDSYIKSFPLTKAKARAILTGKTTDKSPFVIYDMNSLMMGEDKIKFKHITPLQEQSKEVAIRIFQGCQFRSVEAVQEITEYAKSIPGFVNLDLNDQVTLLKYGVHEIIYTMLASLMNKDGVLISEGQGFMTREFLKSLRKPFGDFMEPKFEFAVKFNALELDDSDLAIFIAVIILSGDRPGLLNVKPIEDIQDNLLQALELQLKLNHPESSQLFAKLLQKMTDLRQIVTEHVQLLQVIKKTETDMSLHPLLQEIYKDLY

[4] = target: T4, Peroxisome proliferator-activated receptor gamma (Homo sapiens) (UniProt P37231); assay: Transactivation of human GAL4-fused PPARgamma LBD expressed in African green monkey COS7 cells co-expressing 5Gal4 pGL3 TK Luc after overnight incubation by luciferase reporter gene assay relative to rosiglitazone; format: cell-based; how it was run: as §1
T4 sequence (whole entry): T3 sequence (P37231 whole entry)

[5] = Apparent permeability from apical to basolateral side in human Caco2 cells at 10 uM after 2 hrs by LC-MS/MS analysis; format: ADME, cell-based, Caco-2
[6] = Efflux ratio of apparent permeability in human Caco2 cells at 10 uM after 2 hrs by LC-MS/MS analysis; format: ADME, cell-based, Caco-2
[7] = Aqueous solubility in fasted state simulated intestinal fluid; format: physicochemical
[8] = target: T5, Peroxisome proliferator-activated receptor alpha (Homo sapiens) (UniProt Q07869); assay: Transactivation of PPARalpha in human HuH7 cells assessed increase in [14C]oleate beta-oxidation at 30 uM preincubated for 48 hrs followed by [14C]oleate addition during last 2 hrs of incubation period relative to control; format: cell-based
T5 sequence (whole entry): T1 sequence (Q07869 whole entry)
How it was run: (§2)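 Fatty acid beta-oxidation was used as the functional read-out. PPARα activity was tested in human hepatoma HuH7 cells and PPARδ activity in mouse myoblast C2C12 cells, at 1, 3, 10 and 30 µM. Values are % beta-oxidation, mean of at least 2 independent experiments run in triplicate, with single-experiment values flagged.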

[9] = target: T6, Peroxisome proliferator-activated receptor delta (Mus musculus) (UniProt P35396); assay: Transactivation of PPARdelta in mouse C2C12 cells assessed increase in [14C]oleate beta-oxidation at 10 uM preincubated for 48 hrs followed by [14C]oleate addition during last 2 hrs of incubation period relative to control; format: cell-based; how it was run: as §2
T6 sequence (whole entry): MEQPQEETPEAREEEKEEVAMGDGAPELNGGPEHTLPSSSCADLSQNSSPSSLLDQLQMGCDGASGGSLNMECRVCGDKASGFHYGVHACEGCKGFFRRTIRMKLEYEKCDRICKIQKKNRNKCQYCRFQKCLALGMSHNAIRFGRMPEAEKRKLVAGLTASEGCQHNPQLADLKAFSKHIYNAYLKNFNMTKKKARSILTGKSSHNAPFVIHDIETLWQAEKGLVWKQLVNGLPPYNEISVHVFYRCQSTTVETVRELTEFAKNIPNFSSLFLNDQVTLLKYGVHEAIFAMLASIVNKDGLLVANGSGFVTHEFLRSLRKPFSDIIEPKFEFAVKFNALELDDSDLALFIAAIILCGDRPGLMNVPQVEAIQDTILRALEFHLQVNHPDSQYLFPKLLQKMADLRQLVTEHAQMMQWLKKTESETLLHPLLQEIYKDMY

[10] = Cmax in C57Bl6 mouse at 10 mg/kg, po administered as single oral dose; format: ADME, organism-based; settings: in vivo
How it was run: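 Single oral dose of 10 mg/kg in methyl cellulose vehicle given to C57Bl6 mice. Plasma was sampled over a 24 h period. […]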

O=C(O)CCCc1cc2cc(Cl)ccc2n1S(=O)(=O)c1ccc2ncsc2c1 [LANIFIBRANOR]
EC50 [1]: 1540 nM | EC50 [2]: 866 nM | EC50 [3]: 206 nM | Emax [4]: 79% | Papp ([5]; caco-2, 2 h, 10 µM): 24 ×10⁻⁶ cm/s | Ratio ([6]; caco-2, 2 h, 10 µM): 0.1 | solubility [7]: 8.7 µM (≈ 3.78 µg/mL) | Activity [8]: 120% | Activity [9]: 67% | Cmax [10]: 10700 ng/mL

O=C(O)CCc1cc2cc(Cl)ccc2n1S(=O)(=O)c1ccccc1
EC50 [1]: 260 nM | EC50 [2]: 1910 nM | EC50 [3]: 1560 nM | Emax [4]: 43% | Papp A→B at 2 h, 10 µM ([5]; Caco-2): 61 ×10⁻⁶ cm/s | efflux ratio at 2 h, 10 µM ([6]; Caco-2): 0.2 | solubility [7]: 9 µM (≈ 3.27 µg/mL) | Activity [8]: 96% | Activity [9]: 12% | Cmax [10]: 14600 ng/mL

— ChEMBL document CHEMBL4020830, “Design, Synthesis, and Evaluation of a Novel Series of Indole Sulfonamide Peroxisome Proliferator Activated Receptor (PPAR) α/γ/δ Triple Activators: Discovery of Lanifibranor, a New Antifibrotic Clinical Candidate” (J Med Chem, 2018)
